Here are results for 11 compounds from ChEMBL document CHEMBL4251645, “Synthesis of C3-Neoglycosides of digoxigenin and their anticancer activities” (2018).

Each structure is given as a SMILES string. Calls of active or inactive are those of the source. The calls are words filed in the database; no cut-off is given here.

Experiment [1] has as its system NCI-H460. Description: Induction of Nur77 protein expression in human NCI-H460 cells at 20 nM after 3 hrs by Western blot assay. Format: functional, cell-based. Put shortly:
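NIH-H460 cells exposed to 20 nM glycoside for 3 h and lysed. Equal lysate amounts run on 8% SDS-PAGE and blotted to PVDF, then blocked in 5% milk/TBST for 1 h. Anti-Nur77 (1:1000) applied overnight at 4 °C, secondary antibody for 1 h, ECL detection. β-actin (1:10000) reprobe served as loading control.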

In experiment [2] the target is Nuclear receptor subfamily 4immunitygroup A member 1 (Homo sapiens) (UniProt P22736). Put plainly: Induction of Nur77 protein translocation from nucleus to cytoplasm in human NCI-H460 cells at 20 nM by DAPI staining based immunofluorescence microscopic method. Format: cell-based. The following applies: TDE = time-dependent effect. Summed up:
(§1)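 NIH-H460 cells given 20 nM glycoside for 3, 6 and 9 h. Cells permeabilized with 0.1% Triton X-100 for 15 min and blocked in 1% BSA for 30 min. Anti-Nur77 applied at 37 °C for 1 h, then Cy3 anti-rabbit IgG for 30 min at room temperature. DAPI stained nuclei; confocal imaging scored Nur77 nuclear versus cytoplasmic location.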

In experiment [3] the test system is NCI-H460. Description: Induction of apoptosis in human NCI-H460 cells assessed as necrotic cells at 20 nM after 12 hrs by Annexin V-FITC/propidium iodide staining based flow cytometry (reference value: 0.93%). The format is functional. Put shortly:
(§2)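 NIH-H460 cells seeded at 1 × 10^5/well and given 20 nM glycoside for 12 h. Cells trypsinized, spun at 1,500 rpm for 5 min and resuspended in Annexin V binding buffer. Annexin V-FITC stain for 15 min, then propidium iodide for 5 min. Populations quantified by FACS Calibur flow cytometry.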
For orientation: In flow cytometry, cells or beads pass a laser one at a time.

Experiment [4] concerns NCI-H460. Description: Induction of apoptosis in human NCI-H460 cells assessed as late apoptotic cells at 20 nM after 12 hrs by Annexin V-FITC/propidium iodide staining based flow cytometry (reference value: 2.54%). Format: functional. Put shortly:
as §2

The subject of experiment [5] is NCI-H460. Description: Cytotoxicity against human NCI-H460 cells assessed as reduction in cell viability at 50 nM after 48 hrs by MTT assay. The format is functional, cell-based. Put shortly:
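NIH-H460 cells (ATCC; RPMI 1640, 10% FBS, L-glutamine, penicillin/streptomycin) seeded at 3 × 10^3/well, then given medium with 50 nM glycoside for 48 h. MTT ([…]) added for 4 h at 37 °C, formazan dissolved in DMSO, absorbance at 560 nm.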
(In general: Tetrazolium dyes change colour on reduction, which living cells bring about.)

For experiment [6], the system named is NCI-H460. Description: Induction of apoptosis in human NCI-H460 cells assessed as live cells at 20 nM after 12 hrs by Annexin V-FITC/propidium iodide staining based flow cytometry (reference value: 91.81%). The format is functional. Put shortly:
as §2

Experiment [7] concerns NCI-H460. Description: Induction of apoptosis in human NCI-H460 cells assessed as early apoptotic cells at 20 nM after 12 hrs by Annexin V-FITC/propidium iodide staining based flow cytometry (reference value: 4.72%). The format is functional. Summed up:
as §2

Experiment [8] concerns the target Nuclear receptor subfamily 4immunitygroup A member 1 (Homo sapiens) (UniProt P22736). Description: Induction of Nur77 protein translocation from nucleus to cytoplasm in human NCI-H460 cells at 20 nM after 9 hrs by DAPI staining based immunofluorescence microscopic method. The format is cell-based. Summed up:
as §1

Experiment [9] deals with NCI-H460. Put plainly: Induction of apoptosis in human NCI-H460 cells assessed as early apoptotic cells after 12 hrs by Annexin V-FITC/propidium iodide staining based flow cytometry (reference value: 4.72%). The format is functional.
Experiment [10] concerns NCI-H460. Description: Induction of apoptosis in human NCI-H460 cells assessed as live cells after 12 hrs by Annexin V-FITC/propidium iodide staining based flow cytometry (reference value: 91.81%). The format is functional.
For experiment [11], the system named is NCI-H460. Put plainly: Induction of apoptosis in human NCI-H460 cells assessed as necrotic cells after 12 hrs by Annexin V-FITC/propidium iodide staining based flow cytometry (reference value: 0.93%). The format is functional.
The subject of experiment [12] is NCI-H460. Put plainly: Induction of apoptosis in human NCI-H460 cells assessed as late apoptotic cells after 12 hrs by Annexin V-FITC/propidium iodide staining based flow cytometry (reference value: 2.54%). Format: functional.

Nuclear receptor subfamily 4immunitygroup A member 1 (Homo sapiens), sequence (P22736 whole entry): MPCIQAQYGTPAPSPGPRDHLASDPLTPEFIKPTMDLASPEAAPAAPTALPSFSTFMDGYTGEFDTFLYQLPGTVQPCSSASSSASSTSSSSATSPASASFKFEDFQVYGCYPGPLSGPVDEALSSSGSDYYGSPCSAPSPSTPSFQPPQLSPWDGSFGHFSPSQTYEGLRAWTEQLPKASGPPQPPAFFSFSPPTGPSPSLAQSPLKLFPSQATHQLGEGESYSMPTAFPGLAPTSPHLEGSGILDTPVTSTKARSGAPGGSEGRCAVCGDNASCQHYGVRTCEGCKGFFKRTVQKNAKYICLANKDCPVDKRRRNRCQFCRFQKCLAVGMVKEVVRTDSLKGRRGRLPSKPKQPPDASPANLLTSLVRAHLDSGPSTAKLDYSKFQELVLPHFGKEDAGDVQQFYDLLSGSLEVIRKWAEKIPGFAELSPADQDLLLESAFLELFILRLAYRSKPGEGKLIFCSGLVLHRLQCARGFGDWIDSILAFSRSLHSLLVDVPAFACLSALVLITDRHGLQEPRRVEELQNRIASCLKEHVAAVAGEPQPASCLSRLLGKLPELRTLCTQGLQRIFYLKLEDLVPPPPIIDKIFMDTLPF

`C[C@@H]1OC(O[C@H]2CC[C@@]3(C)[C@H](CC[C@@H]4[C@@H]3C[C@@H](O)[C@]3(C)[C@@H](C5=CC(=O)OC5)CC[C@]43O)C2)[C@@H](O)[C@H](O)[C@@H]1O` (stereo not given in full): the outcome (in the experiment on NCI-H460 [1]; in the experiment with NCI-H460 [5]; in [8]) was Active. The Activity result was “Tde” in [2]; 4.21% in the experiment on NCI-H460 [3]; 9.01% in the experiment with NCI-H460 [4]; 61.75% in the experiment on NCI-H460 [6]; 25.02% in the experiment with NCI-H460 [7].
For `C[C@@H]1OC(O[C@H]2CC[C@@]3(C)[C@H](CC[C@@H]4[C@@H]3C[C@@H](O)[C@]3(C)[C@@H](C5=CC(=O)OC5)CC[C@]43O)C2)[C@H](O)[C@H](O)[C@H]1O` (stereo not given in full), the result (with NCI-H460 [1]; with NCI-H460 [5]; in [8]) was Active. The Activity entry in experiment [2] was “Tde”; with NCI-H460 [3] it was 1.55%; in the experiment on NCI-H460 [4], 5.5%; in the experiment on NCI-H460 [6] it was 83.59%; in the experiment on NCI-H460 [7], 9.35%.
As for `C[C@H]1O[C@@H](O[C@H]2[C@@H](O)CC(O[C@H]3CC[C@@]4(C)[C@H](CC[C@@H]5[C@@H]4C[C@@H](O)[C@]4(C)[C@@H](C6=CC(=O)OC6)CC[C@]54O)C3)O[C@@H]2C)C[C@H](O)[C@@H]1O` (stereo not given in full), the outcome in the experiment with NCI-H460 [1] was Active.
On the same count and under the same terms, under `C[C@]12CC[C@H](OC3O[C@H](CO)[C@H](O)[C@H](O)[C@H]3O)C[C@H]1CC[C@@H]1[C@@H]2C[C@@H](O)[C@]2(C)[C@@H](C3=CC(=O)OC3)CC[C@]12O` (stereo not given in full) stands “Active”.
In the case of `C[C@]12CC[C@H](OC3O[C@H](CO)[C@@H](O)[C@H](O)[C@H]3O)C[C@H]1CC[C@@H]1[C@@H]2C[C@@H](O)[C@]2(C)[C@@H](C3=CC(=O)OC3)CC[C@]12O` (stereo not given in full), the outcome with NCI-H460 [5] was Active.
For `C[C@]12CC[C@H](OC3OC[C@@H](O)[C@@H](O)[C@H]3O)C[C@H]1CC[C@@H]1[C@@H]2C[C@@H](O)[C@]2(C)[C@@H](C3=CC(=O)OC3)CC[C@]12O` (stereo not given in full), the outcome (in the experiment with NCI-H460 [1]; with NCI-H460 [5]; in experiment [8]) was Active. Besides, the Activity entry is “Tde” in experiment [2]; 1.24% in the experiment with NCI-H460 [3]; 4.58% with NCI-H460 [4]; 83.97% in the experiment on NCI-H460 [6]; 10.21% with NCI-H460 [7].
Regarding `C[C@H]1O[C@@H](O[C@H]2[C@@H](O)C[C@H](O[C@H]3[C@@H](O)C[C@H](O[C@H]4CC[C@@]5(C)[C@H](CC[C@@H]6[C@@H]5C[C@@H](O)[C@]5(C)[C@@H](C7=CC(=O)OC7)CC[C@]65O)C4)O[C@@H]3C)O[C@@H]2C)C[C@H](O)[C@@H]1O` [DIGOXIN], the Activity was 4.06% in the experiment on NCI-H460 [9], 90.71% in the experiment with NCI-H460 [10], 0.6% in the experiment with NCI-H460 [11] and 4.64% in the experiment with NCI-H460 [12].
Consider `C[C@]12CC[C@H](OC3O[C@H](CO)[C@@H](O[C@@H]4O[C@H](CO)[C@@H](O)[C@H](O)[C@H]4O)[C@H](O)[C@H]3O)C[C@H]1CC[C@@H]1[C@@H]2C[C@@H](O)[C@]2(C)[C@@H](C3=CC(=O)OC3)CC[C@]12O` (stereo not given in full), for which the outcome with NCI-H460 [1] was Active.
Same read-out and setting: under `C[C@]12CC[C@@H](OC3O[C@H](CO)[C@@H](O)[C@H](O)[C@@H]3O)C[C@H]1CC[C@@H]1[C@@H]2C[C@@H](O)[C@]2(C)[C@@H](C3=CC(=O)OC3)CC[C@]12O` (stereo not given in full) stands “Active”.
Consider `C[C@]12CC[C@@H](O)C[C@H]1CC[C@@H]1[C@@H]2C[C@@H](O)[C@]2(C)[C@@H](C3=CC(=O)OC3)CC[C@]12O`, for which the result in the experiment on NCI-H460 [1] was Active.
For the compound `C[C@]12CC[C@H](OC3O[C@H](CO)[C@@H](O[C@@H]4O[C@H](CO)[C@H](O)[C@H](O)[C@H]4O)[C@H](O)[C@H]3O)C[C@H]1CC[C@@H]1[C@@H]2C[C@@H](O)[C@]2(C)[C@@H](C3=CC(=O)OC3)CC[C@]12O` (stereo not given in full), the outcome in the experiment on NCI-H460 [1] was Active.
